Screens deposited in PubChem by several laboratories.
Many of the other results were omitted from the sample, so hits are more common in it than they were.
Pf gamet viab: inhibitors of late stage P. falciparum gametocyte viability | P. falciparum stage V gametocytes, ATP luminescence, 24 h | inhibition, % at 10.9 µM | actives 0.065% (n = 150,000) | AID 743093;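 active means inhibition above the mean plus 3 SD of compounds within the control limits, set per campaign, cut at about 38% in these data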;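 further: 0% = DMSO wells and 100% = medium only without gametocytes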
Biofilm kill mix: mixtures killing C. albicans biofilm. C. albicans biofilm persisters + clotrimazole, fluorescence viability; primary screen in compound mixtures of four per well. actives 0.02% (n = 120,000). inhibition, % at 7.6 µM;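 active means inhibition above 30.3% in the primary screen of four-compound pools, then above 30% when the compound was retested; inconclusive means passed the primary limit but could not be retested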;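 further: compounds exposed to preformed 24 h biofilms for 48 h; 0% = untreated biofilm control and 100% = clotrimazole plus chlorhexidine kill blank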
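Assay system: C. albicans biofilms / Medium: RPMI/MOPS medium, pH 7.0 / Schedule: biofilm formation 24 h, compound exposure 48 h, 37 °C / Measured by: Alamar Blue fluorescence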
ROMK mod: modulators of human ROMK potassium channel. P48048. Tet-inducible ROMK, thallium flux fluorescence; actives lie on both sides. B-score at 10 µM. actives 2% (n = 130,000). AID 1918;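 active means signal ratio slope over the read window, or its plate-corrected B-score, at least 3 SD from the plate mean, either direction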;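 further: B-score of the F/F0 ratio slope over 7 to 12 s after thallium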
Target sequence (P48048 whole entry, looked up): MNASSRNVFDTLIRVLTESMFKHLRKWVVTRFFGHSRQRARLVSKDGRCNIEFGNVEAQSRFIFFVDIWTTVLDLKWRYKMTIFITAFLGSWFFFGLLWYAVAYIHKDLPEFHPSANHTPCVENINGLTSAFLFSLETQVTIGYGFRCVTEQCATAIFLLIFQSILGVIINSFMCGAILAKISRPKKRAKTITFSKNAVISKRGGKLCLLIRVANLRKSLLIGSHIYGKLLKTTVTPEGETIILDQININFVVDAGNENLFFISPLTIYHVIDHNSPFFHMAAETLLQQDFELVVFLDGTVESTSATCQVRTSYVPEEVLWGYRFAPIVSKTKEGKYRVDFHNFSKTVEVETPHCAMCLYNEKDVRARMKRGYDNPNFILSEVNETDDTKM
ROMK hit retest: confirmation of human ROMK potassium channel modulators; shares compounds with ROMK mod; ROMK thallium flux, fluorescence ratio; hits give low values; normalized thallium flux (F/F0 slope) at 10 µM; actives 54% (n = 3,000); AID 1917;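 active means Flux at 10 µM at least 3 SD below or above vehicle control mean in one or both replicates; inconclusive means no clear call, values can overlap the other calls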
The depositor's hits bear a star; ? = inconclusive; / = no result given.

SMILES | Pf gamet viab | Biofilm kill mix | ROMK mod | ROMK hit retest
COc1cccc(-n2c(SCc3ccccn3)nc3c(c2=O)SCC3)c1 | / | 4 | 1.1* | 0.085
CC1CCN(c2cc(N)c(Cl)cc2[N+](=O)[O-])CC1 | / | / | / | 0.069*
O=Cc1cc2ccccc2nc1SCc1ccc(Cl)cc1 | 11 | / | / | /
CCC(C)(C)n1nnnc1C(C(C)C)N(CCCO)Cc1cc2cc(C)ccc2[nH]c1=O (centres undefined) | -11 | / | / | /
COC(=O)c1cc(OC)c(OC)cc1NC(=O)c1ccccc1C | 11 | 11 | 0.18 | /
CN(C)/C=N/c1ncc(-c2ncc(C(F)(F)F)cc2Cl)cn1 | -9 | 16 | -0.59 | /
COc1cc2cc(C(c3nnnn3C(C)(C)C)N3CCc4ccccc4C3)c(=O)[nH]c2cc1OC (centres undefined) | / | / | -3.6* | ?
S=c1nccc(-c2ccc3c(c2)CCO3)[nH]1 | -26 | 23 | 0.21 | /
CCN1C(=O)c2cccc3c(S(=O)(=O)Nc4ccncc4)ccc1c23 | / | / | 2.3* | 0.076
COc1ccc(/C=C/C(=O)Nc2ccc(OC)nc2)cc1 | 9 | 16 | 0.51 | /
Nc1nnc(CCS(=O)(=O)c2ccc(Br)cc2)s1 | 2 | 8 | 0.44 | /
CCC(C)(C)NC(=O)CN(C(=O)CCC(=O)Nc1nccs1)c1ccc(C)cc1 | 16 | / | / | /
CN1CCN(S(=O)(=O)c2cccc(C(=O)N(c3ccccn3)C3CCCCC3)c2)CC1 | / | / | -0.45 | /
NNc1ccc2c(C(F)(F)F)cc(C(F)(F)F)nc2n1 | 1 | 2 | 0.22 | /
O=c1oc2ccccc2c(N2CCOCC2)c1[N+](=O)[O-] | -20 | 1 | -0.46 | /
COc1cc(CN2CCN(Cc3ccc([N+](=O)[O-])cc3)CC2)c([N+](=O)[O-])cc1OC | -13 | 2 | -4.3* | 0.044*
COC(=O)c1c(NC(=O)CSc2nnc(-c3ccco3)n2Cc2ccccc2)sc(C)c1C | 1 | / | -3.1* | 0.065*
CCOC(=O)[C@@H]1[C@H]2COc3ccccc3[C@H]2N2C(=O)N(c3cccc(F)c3)C(=O)[C@]12C | 8 | / | / | /
COc1ccccc1/C=C/C=C1N=C(/C=C/c2ccc(Cl)cc2)OC/1=O | 4 | 13 | -2.6* | 0.063*
O=C(Cc1cccc(NC(=O)C2CCN(C(=O)c3ccccc3)CC2)c1)Nc1cccc(C(=O)N2CCCC2)c1 | -9 | / | / | /
COc1ccc(-n2c(C)c([N+](=O)[O-])c3ccc(O)c(CN4CCCCC4)c32)cc1 | / | / | -0.76 | /
COc1ccc(C2CC(c3ccccc3)Nc3nc(NS(C)(=O)=O)nn32)cc1 (centres undefined) | 2 | 13 | 0.38 | /
C=CCn1c(NC(=O)c2ccc(C)cc2)nc2ccccc21 | 21 | / | / | /
CCOC(=O)C(CC)Sc1nnc(COc2ccc(C)cc2)n1-c1ccccc1 (centres undefined) | -6 | 4 | -4.5* | 0.066*
N#CCCOC1(C#CCN2CCCC2)CCCCC1 | -2 | / | / | /
SMILES | Pf gamet viab | Biofilm kill mix | ROMK mod | ROMK hit retest
O=S(=O)(NC1CCCC1)c1ccc(S(=O)(=O)N(Cc2cccs2)CC2CCCO2)cc1 (centres undefined) | 8 | / | -3.1* | 0.073
Cc1cc(C)c(C(=O)/C=C/c2cccs2)c(=O)[nH]1 | 12 | 9 | 0.041 | /
O=C(NCC(O)CO)c1ccc2[nH]c3ccccc3c2c1 (centres undefined) | / | 12 | / | 0.077
CCOC(=O)N1CCC(NC(=O)c2cc(C(=O)Nc3ccc(S(=O)(=O)N4CCCCC4)cc3)ccc2CO)CC1 | 12 | 8 | 0.33 | /
CC(C)C[C@@H](CSc1ccc(Br)cc1)N1CCN(C)CCC1=O | 11 | 16 | / | 0.075
c1ccc(-c2cncn2-c2ccccc2)cc1 | -17 | / | / | /
COCCCN=C1NN=C(c2cc(C)n(Cc3ccco3)c2C)CS1 | 6 | 8 | 1.3* | 0.074
COc1ccc(CNC(=O)C(C)Sc2ccc(C)cc2)cc1 (centres undefined) | 2 | 43 | -0.58 | /
CON1C(=O)C(=O)N(OC)C2CCCCC21 (centres undefined) | / | / | / | ?
Oc1c(Cl)cc(Cl)cc1/C=N/c1nc(-c2ccc(Cl)cc2)cs1 | / | 15 | / | /
CCCNC(=O)c1nnsc1S(=O)c1ccc(Cl)cc1 (centres undefined) | -35 | 13 | -6.4* | 0.055*
CCc1ccc(C2=NN(C(=O)CCC(=O)O)C(c3cccs3)C2)cc1 (centres undefined) | -13 | / | / | /
CCOC(=O)CS(=O)(=O)c1nc(-c2ccccc2)cc(C(F)(F)F)n1 | 16 | 13 | -4.5* | 0.059*
Cc1ccc(/C=C/C(=O)NC2CCS(=O)(=O)C2)cc1 (centres undefined) | -2 | 16 | 0.32 | /
CC1CCCCN1C(=O)CN1CCC(c2nc3ccc(Cl)cc3[nH]2)CC1 (centres undefined) | / | 17 | -1.5 | /
CC1CCN(c2cc(C#N)c(C#N)cc2[N+](=O)[O-])CC1 | -16 | / | -0.093 | /
CC(C)(C)OC(=O)C[C@H]1C/C=C\C[C@@H](CC(=O)N[C@@H](CO)Cc2ccccc2)C(=O)N2CCC[C@@H]2COC1=O | 31 | / | / | /
COc1ccnc(N=CNOCc2ccc(Cl)cc2)c1C#N | -14 | 14 | / | /
Cc1cc(-c2nnc(CCC(=O)N3CCN(Cc4cccc(F)c4)CC3)o2)c(C)o1 | 26 | 14 | -0.44 | /
COc1ccc([C@H]2CC(=O)C=C(c3ccc(Cl)c(C(F)(F)F)c3)C2)cc1 | -8 | / | / | /
C=CCc1cc(Cl)ccc1OCCCNC(C)CC (centres undefined) | -13 | 12 | -2.6* | 0.051*
COc1ccccc1C(=O)OC(C)CN1CCN(C)CC1 (centres undefined) | 10 | / | / | /
OCCNc1ncnc2c1c(-c1ccccc1)c(-c1ccccc1)n2Cc1ccco1 | / | / | -1 | /
Cc1cc(/C=C2/SC(=O)NC2=O)c(C)n1-c1ccc(N2CCOCC2)cc1 | -8 | 11 | -0.082 | /
O=C(Nc1cccc(Cl)c1)c1nc[nH]c1C(=O)N1CCN(c2ccccc2)CC1 | 8 | / | / | /
SMILES | Pf gamet viab | Biofilm kill mix | ROMK mod | ROMK hit retest
O=C(NNC(=O)c1sccc1-n1cccc1)c1ccccc1 | -14 | / | / | /
[N-]=[N+]=NC[C@H](c1ccccc1)N1CCN(Cc2ccccc2)CCC1=O | -3 | / | / | /
CCCn1c(NC(=O)c2cccc(S(=O)(=O)N3CCCC3)c2)nc2ccccc21 | / | / | / | 0.083
N#C/C(=C/c1ccc([N+](=O)[O-])cc1)C(N)=O | / | 14 | -3.7* | 0.06*
Cc1noc(C)c1COc1ccc(CC(=O)NCc2ccccc2)cc1 | 12 | -4 | 3.1* | 0.1*
Fc1ccc(C2=CC(c3ccco3)n3ncnc3N2)cc1 (centres undefined) | / | 12 | -3.1* | 0.053*
Cc1nc(=S)n(-c2ccccc2)[nH]1 | 10 | / | / | /
CCc1ccc(-c2cc(C(=O)N/N=C/c3ccco3)[nH]n2)cc1 | 9 | 14 | -3.2* | 0.063*
O=C(COc1ccc(F)cc1)N(c1ccccn1)C1CCCCC1 | 2 | -2 | 0.5 | /
Cc1cccc(OCC(=O)NCc2ccc(F)cc2)c1 | 2 | / | / | /
C=CCn1c(=O)/c(=C\c2ccsc2)s/c1=C(/C#N)C(=O)NCCN1CCOCC1 | / | / | -2.3 | /
COc1cc(C(=O)N2CCN(Cc3ccccc3C(F)(F)F)CC2)cc(OC)c1OC | / | / | -2.6* | 0.077
Cc1cc(NC(=O)COc2c(C)cccc2C)no1 | -8 | 17 | -3.1 | /
CCc1nc2ccccc2c(=O)n1/N=C/c1ccc(OC)cc1 | -14 | / | / | /
CC(C)CCN1C(N(C)C)=NC[C@@H]1C | 18 | / | / | /
O=C(CN1CCN(Cc2ccccc2)CC1)Nc1ccccc1-c1ccccc1 | / | 14 | -3.7* | ?
Cn1cnc([N+](=O)[O-])c1S(=O)(=O)c1ccc(Cl)cc1 | -26 | 8 | -4.8* | 0.059*
COCCOC(=O)C1=C(C)OC(N)=C(C#N)C1c1ccc2c(c1)OCO2 (centres undefined) | / | / | -1.1 | /
O=c1[nH]c2ccccc2nc1C(F)(F)F | 7 | 11 | / | /
